Where only a bound is given, the exact number is not on record here.

In this experiment the target is T1, Prostaglandin E synthase (Homo sapiens, UniProt O14684).
T1 sequence (O14684 whole entry): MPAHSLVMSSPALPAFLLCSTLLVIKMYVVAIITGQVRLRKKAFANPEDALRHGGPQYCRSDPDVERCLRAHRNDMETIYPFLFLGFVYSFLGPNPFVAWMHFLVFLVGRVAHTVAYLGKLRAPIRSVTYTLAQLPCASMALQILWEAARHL
Description: Inhibition of full-length microsomal PGES-1 (unknown origin) expressed in Escherichia coli Rosetta(DE3) using PGH2 as substrate assessed as inhibition of PGH2 conversion to PGE2 incubated 15 mins prior to substrate addition measured after 1 min by EIA. Summed up: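 Reactions used 2.5 mM cofactor and 17 μM PGH2 for 1 min at 4 °C, then were stopped, and PGE2 was quantified by EIA. IC50 came from dose-response curves. Mean ± SEM, n = 3.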
Take `C=CCn1c(CNc2c(C)cccc2C)nnc1SCC(=O)Nc1ccccc1C`: the IC50 (as a rule, the concentration at which inhibition is half-maximal) amounted to 12.6 µM.

Turning to `CCn1c(CNC(=O)c2ccc(C)cc2)nnc1SCC(=O)Nc1cc([N+](=O)[O-])ccc1C`, the IC50 is 0.054 µM.

For `COc1ccc(C(=O)CSc2nnc(-c3ccc(OC)cc3)c(-c3ccc(OC)cc3)n2)cc1`, the IC50 is 1 µM.

On to `CCn1c(CNc2ccc(C)cc2C)nnc1SCC(=O)c1ccc(C)cc1`, for which the 50% inhibitory concentration (IC50) was determined as 7.5 µM.

As for `Clc1ccc(CSc2nnc(-c3ccccc3)c(-c3ccccc3)n2)cc1`, the IC50 is over 100 µM.

Consider `CCCCCCCCCSc1nnc(-c2ccc(OC)cc2)c(-c2ccc(OC)cc2)n1`, for which the half-maximal inhibitory concentration (IC50) was determined as 32.9 µM.

`Cc1ccc([N+](=O)[O-])cc1NC(=O)CSc1nnc(CNc2ccc(Cl)cc2)n1C`: the IC50 came to 0.033 µM.

As for `Cc1ccc([N+](=O)[O-])cc1NC(=O)CSc1nnc(CC(=O)Nc2ccccc2)n1C`, the IC50 turned out to be 0.1 µM.

As to `Cc1ccc([N+](=O)[O-])cc1NC(=O)CSc1nnc(-c2ccccc2C)n1C`, the IC50 is 54.5 µM.

For `Cc1ccc(C)c(NC(=O)CSc2nnc(CNc3c(C)cccc3C)n2C)c1`, the IC50 is 3.6 µM.

With `Cc1ccc(-c2nnc(SCC(=O)c3c[nH]c4ccccc34)nc2-c2ccc(C)cc2)cc1`, the IC50 was 0.48 µM.

As to `Cc1ccc([N+](=O)[O-])cc1NC(=O)CSc1nnc(CSCc2ccccc2)n1C`, the half-maximal inhibitory concentration (IC50) worked out at 0.24 µM.

Consider `O=C1COc2ccc(C(=O)CSc3nnc(-c4ccccc4)c(-c4ccccc4)n3)cc2N1`, for which the IC50 worked out at 0.29 µM.

Take `O=C(CSc1nnc(-c2ccccc2)c(-c2ccccc2)n1)c1cccs1`: the IC50 came to 9.6 µM.

With `Cc1[nH]c2ccccc2c1C(=O)C(C)Sc1nnc(-c2ccccc2)c(-c2ccccc2)n1` (stereo unspecified), the IC50 is 2.1 µM.

For the compound `Cc1ccc(C)c(NC(=O)CSc2nnc(CNc3c(C)cccc3C)n2-c2ccccc2)c1`, the IC50 amounted to 13.6 µM.

Consider `CC(C)(C)C(=O)CSc1nnc(-c2ccccc2)c(-c2ccccc2)n1`, for which the IC50 stood at 17.8 µM.

On to `Cc1ccc(N2CCn3c(SCC(=O)Nc4cc(C)ccc4C)nnc32)cc1`, for which the 50% inhibitory concentration (IC50) was over 100 µM.

As to `O=C(CSc1nnc(-c2ccccc2)c(-c2ccccc2)n1)c1c[nH]c2ccccc12`, the concentration for half-maximal inhibition (IC50) stood at 0.5 µM.

For the compound `Cc1ccc([N+](=O)[O-])cc1NC(=O)CSc1nnc(Cc2ccccc2)n1C`, the concentration for half-maximal inhibition (IC50) turned out to be 0.8 µM.

On to `CCn1c(CNc2ccc(C)cc2C)nnc1SCC(=O)Nc1ccc(C)cc1`, for which the IC50 was 5.1 µM.

Regarding `C=CCn1c(SCC(=O)c2ccc3c(c2)Cc2ccccc2-3)nnc1-c1ccc(OC)cc1`, the IC50 turned out to be 0.91 µM.

In the case of `CCCCCCCSc1nnc(-c2ccc(OC)cc2)c(-c2ccc(OC)cc2)n1`, the IC50 was 45.4 µM.

For `Cc1ccc([N+](=O)[O-])cc1NC(=O)CSc1nnc(CNC(=O)COc2c(C)cccc2C)n1C`, the IC50 turned out to be 0.71 µM.

Turning to `COc1ccc(C(=O)CSc2nnc(-c3ccco3)c(-c3ccco3)n2)cc1`, the IC50 was 5 µM.

For the compound `Cc1cccc(C)c1NCc1nnc(SCC(=O)Nc2ccc(F)cc2)n1-c1ccccc1`, the IC50 amounted to 9.2 µM.

As to `O=C(CSc1ncc(-c2ccccc2)nn1)c1ccccc1`, the IC50 worked out at 32.5 µM.

Regarding `COc1ccc(OC)c(NC(=O)CSc2nnc(CNc3c(C)cccc3C)n2C)c1`, the IC50 is 0.93 µM.

For the compound `O=C(CSc1nnc(-c2ccccc2)c(-c2ccccc2)n1)c1ccccc1`, the IC50 was determined as 2.5 µM.

For the compound `COc1ccc(-c2nnc(SCC(=O)Nc3ccc(Cl)cc3)nc2-c2ccc(OC)cc2)cc1`, the IC50 turned out to be 3.1 µM.

`O=C(CCCSc1nnc(-c2ccccc2)c(-c2ccccc2)n1)c1ccccc1`: the IC50 came to 50.8 µM.

For `O=C(CSc1nnc(-c2ccccc2)c(-c2ccccc2)n1)C12CC3CC(CC(C3)C1)C2`, the IC50 is 13.9 µM.

`Cc1cccc(C)c1NCc1nnc(SCc2ccc(Cl)cc2)n1-c1ccccc1`: the concentration for half-maximal inhibition (IC50) came out at 19.4 µM.

With `Cc1ccc(-c2nnc(SCC(=O)c3ccc(CC(N)=O)s3)nc2-c2ccc(C)cc2)cc1`, the IC50 is 0.64 µM.

As to `CCOC(=O)c1ccc(NC(=O)CSc2nnc(CNc3c(C)cccc3C)n2C)cc1`, the concentration for half-maximal inhibition (IC50) turned out to be 5.4 µM.

As for `O=C(CSc1nc(-c2ccccc2)c(-c2ccccc2)[nH]1)c1ccccc1`, the IC50 turned out to be 10.4 µM.

For the origin of these results see ChEMBL document CHEMBL2331332 (J Med Chem, 2013).
